Data on 19 compounds can be found in ChEMBL document CHEMBL1138796, “Novel 5-HT7 receptor inverse agonists. Synthesis and molecular modeling of arylpiperazine- and 1,2,3,4-tetrahydroisoquinoline-based arylsulfonamides” (J Med Chem, 2004).

Where “and” joins values, the source holds several entries; their conditions need not be identical. Identical values can stand only once.

The term pKa denotes the pH at which an ionisable group is half protonated. Broadly, the Ki is a dissociation constant, usually derived from enzyme kinetics or from competition with a known ligand. A low value points to a stronger hold on the target. As usually defined, the logP is the decadic logarithm of the partition coefficient of the neutral form, usually between octanol and water.

Data set [1] deals with 5-hydroxytryptamine receptor 7 (Rattus norvegicus) (UniProt P32305). Kind of data set: Effect on basal adenylate cyclase activity relative to potency of methiothepin using rat 5-HT7 receptor expressed in HEK cells. The data set is classed as cell-based. The conditions noted are these: HEK293.
5-hydroxytryptamine receptor 7 (Rattus norvegicus), sequence (P32305 whole entry): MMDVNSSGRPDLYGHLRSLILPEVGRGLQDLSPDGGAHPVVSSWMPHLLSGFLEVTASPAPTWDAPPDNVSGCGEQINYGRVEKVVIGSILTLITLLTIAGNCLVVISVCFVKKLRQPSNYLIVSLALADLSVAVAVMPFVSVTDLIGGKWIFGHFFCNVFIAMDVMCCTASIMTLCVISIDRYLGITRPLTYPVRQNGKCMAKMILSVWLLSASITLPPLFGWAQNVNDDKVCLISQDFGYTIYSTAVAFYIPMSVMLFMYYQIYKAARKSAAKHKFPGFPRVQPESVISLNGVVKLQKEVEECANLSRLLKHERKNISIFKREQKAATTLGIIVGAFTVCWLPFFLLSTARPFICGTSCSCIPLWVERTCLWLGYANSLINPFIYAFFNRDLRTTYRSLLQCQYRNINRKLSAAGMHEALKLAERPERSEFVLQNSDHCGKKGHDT
Data set [2] in a line: pKa. The data set is classed as physicochemical.
The target of data set [3] is 5-hydroxytryptamine receptor 7 (Rattus norvegicus, UniProt P32305). Nature of the data set: Binding affinity towards rat 5-HT7 receptor expressed in HEK cells. The data set is classed as cell-based, HEK293. The method in brief: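 Membranes of HEK cells expressing rat 5-HT7, resuspended in 50 mM Tris HCl pH 7.4 with 0.5 mM EDTA, 10 mM MgSO4, 2 mM CaCl2, 10 µM pargyline, 0.1% ascorbic acid; 20 µg protein with 0.3 nM [3H]5-CT, 2 h at room temperature; nonspecific binding with 10 µM 5-HT; filtration, scintillation counting; IC50 by log regression, Ki via Cheng-Prusoff.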
5-hydroxytryptamine receptor 7, sequence (P32305 whole entry): as above

Data set [4] is described as follows: Partition coefficient (logP). Particulars: octanol/water. The data set is classed as physicochemical.

As to `COc1ccc2[nH]cc(C3=CCN(Cc4ccccc4)CC3)c2c1`, in data set [1], the cAMP was -65%. Moreover, the pKa in data set [2] was 7.7. The compound also yielded a Ki in data set [3] of 1100 nM. Further, the lipophilicity (logP) in data set [4] (read-out: logP) came to 4.3.
Regarding `COc1ccc(S(=O)(=O)NCCCN2CCN(c3ccccc3OC)CC2)cc1`, the cAMP in data set [1] was -35%. The compound further returned a pKa in data set [2] of 7.5. Also, the inhibition constant (Ki) in data set [3] was 100 nM. Besides, in data set [4] (read-out: logP), the log partition coefficient (logP) amounted to 2.1.
As to `CSc1ccc2c(c1)[C@@H](N1CCN(C)CC1)Cc1ccccc1S2`, the cAMP in data set [1] was -100%. In data set [2], this compound showed a pKa of 8.1. The logP in data set [4] (read-out: logP) is 3.4.
For `CCN(CCCN1CCc2cc(OC)ccc2C1)S(=O)(=O)c1ccccc1`, in data set [1], the cAMP was -93%. The same compound showed a pKa in data set [2] of 7.4. This compound had an inhibition constant Ki in data set [3] of 54 nM. The logP in data set [4] (read-out: logP) is 3.1.
Taken in the same sequence, the figures for `CCN(CCCN1CCc2cc(OC)ccc2C1)S(=O)(=O)c1ccc(OC)cc1` were -94%, 7.4, 29 nM and 3.3.
On to `CC1CCN(CC[C@H]2CCCN2S(=O)(=O)c2cccc(O)c2)CC1`, for which the pKa in data set [2] was 10.4. Moreover, the Ki in data set [3] was determined as 1 nM. Also, in data set [4] (read-out: logP), the log partition coefficient (logP) was found to be 2.7.
For the compound `COc1ccc(S(=O)(=O)NCCCN2CCc3cc(OC)ccc3C2)cc1`, the cAMP in data set [1] is -84%. The pKa in data set [2] came out at 7. In addition, the Ki in data set [3] was determined as 1200 nM. Besides, the logP in data set [4] (read-out: logP) came to 2.5.
On to `CCN(CCCN1CCc2cc(OC)ccc2C1)S(=O)(=O)c1ccc(C)cc1`, for which, in data set [1], the cAMP is -95%. This compound had a pKa in data set [2] of 7.4. The compound further gave a Ki in data set [3] of 11 nM. In addition, the log partition coefficient (logP) in data set [4] (read-out: logP) came out at 3.8.
The matching figures for `COc1ccccc1N1CCN(CCNS(=O)(=O)c2ccc(C)cc2)CC1`: -66%, 7.4, 75 nM and 2.2.
For the compound `COc1ccc2c(c1)CCN(CCCNS(=O)(=O)c1ccccc1)C2`, the cAMP in data set [1] was -36%. In addition, the pKa in data set [2] worked out at 7. In data set [3], this compound displayed an inhibitory constant (Ki) of 75 nM. In addition, the logP in data set [4] (read-out: logP) was determined as 2.3.
For the compound `Cc1cccc(S(=O)(=O)N2CCC[C@@H]2CCN2CCC(C)CC2)c1` [SB-258741], the pKa in data set [2] was determined as 10.4. The same compound displayed a Ki in data set [3] of 3 nM. The log partition coefficient (logP) in data set [4] (read-out: logP) came to 3.7.
For `COc1ccc2c(c1)CCN(CCCNS(=O)(=O)c1cccc3ccccc13)C2`, the cAMP in data set [1] is -104%. The pKa in data set [2] came to 7. In data set [3], this compound came in with a Ki of 360 nM. Besides, in data set [4] (read-out: logP), the logP was determined as 3.6.
Taken in the same sequence, the figures for `COc1ccc2c(c1)CCN(CCCNS(=O)(=O)c1ccc(C)cc1)C2` were -61%, 7, 520 nM and 3.
The matching figures for `COc1ccc2c(c1)c(CCN(C)C)cn2C`: -7%, 9.2, 1180 nM and 2.7.
The compound `COc1ccc2c(c1)N(CCN(C)C)CCO2` returned a pKa in data set [2] of 8.6. The inhibition constant (Ki) in data set [3] is 1180 nM and 1100 nM. In addition, the logP in data set [4] and in data set [4] (read-out: logP) was 1.6 each time.
Turning to `CCN(CCCN1CCN(c2ccccc2OC)CC1)S(=O)(=O)c1ccc(C)cc1`, the cAMP in data set [1] was -93%. In data set [3], this compound yielded an inhibition constant (Ki) of 19 nM.
Regarding `COc1ccccc1N1CCN(CCCNS(=O)(=O)c2ccc(C)cc2)CC1`, the cAMP in data set [1] was -20%. This compound displayed a pKa in data set [2] of 7.5. Also, the Ki in data set [3] worked out at 52 nM. In data set [4] (read-out: logP), the logP was found to be 2.6.
Taken in the same sequence, the figures for `CCN(CCCN1CCc2cc(OC)ccc2C1)S(=O)(=O)c1cccc2ccccc12` were -91%, 7.4, 19 nM and 4.3.
Consider `CC1CCN(CC[C@H]2CCCN2S(=O)(=O)c2cccc3ccccc23)CC1`, for which the pKa in data set [2] came out at 10.4. Besides, the affinity in data set [3] corresponds to a Ki of 10 nM. The logP in data set [4] (read-out: logP) came out at 4.2.
